The source of these data is ChEMBL document CHEMBL2040727, “Substituted thiazoles VI. Synthesis and antitumor activity of new 2-acetamido- and 2 or 3-propanamido-thiazole analogs” (2012).

Each structure is given as a SMILES string.

Format in all cases: functional
Test [1] has as its system K562. Kind of test: Growth inhibition of human K562 cells at 10 uM after 48 hrs by coulter counter analysis. The conditions noted are these: K562, 48 h, read-out: GI. The gist of the method:
(§1)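 Single-dose NCI 60-line panel screen of test compounds. Cells grown in RPMI 1640 with 10% FBS. Compounds dissolved in DMSO, then diluted in phosphate buffer saline (final DMSO below 1%). Wells run in duplicate at 6 × 10⁴ cells/ml. Controls held PBS and DMSO at matching dilutions. Incubation 48 h at 37 °C under humidified 5% CO2. Cells diluted tenfold in saline and counted by Coulter counter. Percent growth inhibition taken from mean-graph of treated-cell growth.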

Test [2] relates to RPMI-8226. Kind of test: Growth inhibition of human RPMI8226 cells at 10 uM after 48 hrs by coulter counter analysis. Particulars: RPMI-8226, 48 h, read-out: GI. The gist of the method:
as §1

Test [3] has as its system A549. The test is described as follows: Growth inhibition of human A549/ATCC cells at 10 uM after 48 hrs by coulter counter analysis. The conditions noted are these: A549, 48 h, read-out: GI. Put shortly:
as §1

Test [4] deals with HOP-62. The test is described as follows: Growth inhibition of human HOP62 cells at 10 uM after 48 hrs by coulter counter analysis. Particulars: HOP-62, 48 h, read-out: GI. Put shortly: as §1
The test system of test [5] is NCI-H226. Kind of test: Growth inhibition of human NCI-H226 cells at 10 uM after 48 hrs by coulter counter analysis. Particulars: NCI-H226, 48 h, read-out: GI. Put shortly:
as §1

For test [6], the system named is NCI-H522. The test is described as follows: Growth inhibition of human NCI-H522 cells at 10 uM after 48 hrs by coulter counter analysis. Particulars: NCI-H522, 48 h, read-out: GI. The gist of the method: as §1
In test [7] the test system is HCT-15. Kind of test: Growth inhibition of human HCT15 cells at 10 uM after 48 hrs by coulter counter analysis. The conditions noted are these: HCT-15, 48 h, read-out: GI. The gist of the method:
as §1

Test [8] concerns HT-29. Kind of test: Growth inhibition of human HT-29 cells at 10 uM after 48 hrs by coulter counter analysis. The conditions noted are these: HT-29, 48 h, read-out: GI. The gist of the method: as §1
Test [9] has as its system SW-620. Kind of test: Growth inhibition of human SW620 cells at 10 uM after 48 hrs by coulter counter analysis. The conditions noted are these: SW-620, 48 h, read-out: GI. The gist of the method: (§2)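 Single-dose screen in the NCI 60 cell line panel. Cells grown in RPMI 1640 with 10% FBS. Compounds dissolved in DMSO and diluted in phosphate buffered saline, final DMSO under 1%. Duplicate wells seeded from culture at 6 × 10⁴ cells/ml. Incubated 48 h at 37 °C, humidified, 5% CO2. Cells diluted tenfold in saline and Coulter-counted. Percent growth inhibition computed against PBS/DMSO controls.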

The test system of test [10] is SF-268. The test is described as follows: Growth inhibition of human SF268 cells at 10 uM after 48 hrs by coulter counter analysis. Particulars: SF-268, 48 h, read-out: GI. Put shortly:
as §1

Test [11] relates to SF-295. The test is described as follows: Growth inhibition of human SF295 cells at 10 uM after 48 hrs by coulter counter analysis. Particulars: SF-295, 48 h, read-out: GI. Put shortly: as §1
The test system of test [12] is U-251. Kind of test: Growth inhibition of human U251 cells at 10 uM after 48 hrs by coulter counter analysis. Particulars: U-251, 48 h, read-out: GI. Put shortly: as §2
The test system of test [13] is SK-MEL-5. The test is described as follows: Growth inhibition of human SK-MEL-5 cells at 10 uM after 48 hrs by coulter counter analysis. The conditions noted are these: SK-MEL-5, 48 h, read-out: GI. The gist of the method:
as §1

The subject of test [14] is UACC-62. The test is described as follows: Growth inhibition of human UACC62 cells at 10 uM after 48 hrs by coulter counter analysis. Particulars: UACC-62, 48 h, read-out: GI. The gist of the method: as §2
For test [15], the system named is OVCAR-4. The test is described as follows: Growth inhibition of human OVCAR4 cells at 10 uM after 48 hrs by coulter counter analysis. The conditions noted are these: OVCAR-4, 48 h, read-out: GI. The gist of the method: as §1
Test [16] has as its system OVCAR-5. Kind of test: Growth inhibition of human OVCAR5 cells at 10 uM after 48 hrs by coulter counter analysis. Particulars: OVCAR-5, 48 h, read-out: GI. Put shortly:
as §1

A short description of test [17]: Growth inhibition of human NCI-ADR-RES cells at 10 uM after 48 hrs by coulter counter analysis. The conditions noted are these: read-out: GI. Put shortly: as §1
Test [18] relates to A498. The test is described as follows: Growth inhibition of human A498 cells at 10 uM after 48 hrs by coulter counter analysis. Particulars: A498, 48 h, read-out: GI. The gist of the method:
as §1

The subject of test [19] is RXF 393. Kind of test: Growth inhibition of human RXF393 cells at 10 uM after 48 hrs by coulter counter analysis. Particulars: RXF 393, 48 h, read-out: GI. The gist of the method:
as §1

For test [20], the system named is UO-31. Kind of test: Growth inhibition of human UO31 cells at 10 uM after 48 hrs by coulter counter analysis. Particulars: UO-31, 48 h, read-out: GI. The gist of the method:
as §2

For test [21], the system named is DU-145. The test is described as follows: Growth inhibition of human DU145 cells at 10 uM after 48 hrs by coulter counter analysis. Particulars: DU-145, 48 h, read-out: GI. Put shortly:
as §1

Test [22] concerns MDA-MB-231. Kind of test: Growth inhibition of human MDA-MB-231 cells at 10 uM after 48 hrs by coulter counter analysis. The conditions noted are these: MDA-MB-231, 48 h, read-out: GI. The gist of the method: as §1
Test [23] can be described thus: Growth inhibition of human Hs 578T cells at 10 uM after 48 hrs by coulter counter analysis. The conditions noted are these: read-out: GI. The gist of the method:
as §1

Turning to `Cc1cnc(NC(=O)CCN2CCN(c3ccccc3)CC2)s1`, the inhibition of growth at 10 µM in [1], in [2], in test [3], in test [4], in test [5] and in test [6] was less than 10% each time. The inhibition of growth at 10 µM in test [7], in [8], in test [9], in [10], in test [11] and in test [12] was less than 10% throughout. Also, the inhibition of growth at 10 µM in test [13], in [14], in [15], in test [16], in [17] and in [18] was less than 10% throughout. The inhibition of growth at 10 µM is less than 10% in test [19]; 12.8% in [20]; less than 10% in [21]; less than 10% in test [22]; less than 10% in test [23].
Take `CCOC(=O)c1sc(NC(=O)CN(C)C)nc1C`: the inhibition of growth at 10 µM in [1], in test [2], in test [3], in test [4], in test [5] and in test [6] was less than 10% in each case. Also, the inhibition of growth at 10 µM in [7], in [8], in test [9], in test [10], in [11] and in test [12] was less than 10% in each case. For the same molecule, the inhibition of growth at 10 µM in [13], in [14], in [15], in test [16], in test [17] and in test [18] was less than 10% each time. Besides, the inhibition of growth at 10 µM in [19] was less than 10%; in [20], 14.8%; in test [21] it was less than 10%; in test [22], less than 10%; in [23], less than 10%.
Regarding `CCOC(=O)c1sc(NC(=O)CCN2CCOCC2)nc1C`, the inhibition of growth at 10 µM in test [1], in test [2], in test [3], in test [4], in test [5] and in [6] was less than 10% each time. Further, the inhibition of growth at 10 µM in test [7], in [8], in test [9], in [10], in test [11] and in test [12] was less than 10% each time. The inhibition of growth at 10 µM in test [13], in [14], in test [15], in [16], in [17] and in test [18] was less than 10% throughout. The inhibition of growth at 10 µM was less than 10% in test [19]; 10.6% in [20]; less than 10% in test [21]; less than 10% in test [22]; less than 10% in test [23].
